Experiment [1] deals with HCT-116. Kind of experiment: Cytotoxicity against human HCT116 cells expressing p53 assessed as reduction in cell viability at 50 uM from 24 to 48 hrs by MTT assay. Type of experiment: functional, cell-based. In a few lines: (§1)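 p53-positive HCT116 cells kept in McCoy's 5A with 10% FCS at 37 °C and 5% CO2. Seeded at 1 x 10^4 per well and incubated overnight. Treated at 12.5–200 µM, DMSO-dissolved, for 8, 24 or 48 h, with 0.05% DMSO control. MTT (5 mg/ml) added for the final 1 h at 37 °C. Formazan dissolved in SDS/DMSO/acetic acid and absorbance read at 595 nm. Means ± SD, n = 3.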
In general terms: Formazan colour is commonly taken as a measure of viable cells.

The subject of experiment [2] is HCT-116. Nature of the experiment: Cytotoxicity against human HCT116 cells expressing p53 assessed as reduction in cell viability at 50 uM by MTT assay. In kind it is functional, cell-based. To be noted: TDE = time-dependent effect. In a few lines: as §1
Experiment [3] has as its system HCT-116. Nature of the experiment: Cytotoxicity against human HCT116 cells expressing p53 assessed as reduction in cell viability at 100 to 200 uM after 24 hrs by MTT assay. In kind it is functional, cell-based. In short, it runs like this:
as §1

Experiment [4] deals with HCT-116. Nature of the experiment: Cytotoxicity against human HCT116 cells expressing p53 assessed as reduction in cell viability at 50 uM after 24 hrs by MTT assay. Type of experiment: functional. In short, it runs like this: as §1
Experiment [5] concerns HCT-116. Kind of experiment: Cell cycle arrest in human HCT116 cells assessed as accumulation at G1 phase at 25 uM after 24 hrs using propidium iodide staining by cytofluorometry (reference value: 62.34%). Type of experiment: functional.
Experiment [6] has as its system HCT-116. Kind of experiment: Cell cycle arrest in human HCT116 cells assessed as accumulation at G2/M phase at 50 uM after 24 hrs using propidium iodide staining by cytofluorometry (reference value: 23.45%). Type of experiment: functional.
The test system of experiment [7] is HCT-116. Nature of the experiment: Cell cycle arrest in human HCT116 cells assessed as accumulation at G2/M phase at 25 uM after 24 hrs using propidium iodide staining by cytofluorometry (reference value: 23.45%). In kind it is functional.
For experiment [8], the system named is HCT-116. Nature of the experiment: Induction of apoptosis in human HCT116 cells assessed as increase in bax level by Western blotting. To be noted: TDE = time-dependent effect. Type of experiment: functional, cell-based. In short, it runs like this:
(§2)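 HCT116 cells left untreated or exposed for 0.5–24 h. 50 µg protein separated on 12.5% SDS-PAGE and transferred to PVDF. bcl-2, bax or cytochrome c antibodies applied at 1:1000 overnight at 4 °C, with GAPDH loading control. For cytochrome c, cytosolic extracts were made by snap-freezing PBS-resuspended cells and clearing at 12500×g.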
(Immunoblotting shows a protein as a band on a membrane.)

Experiment [9] deals with HCT-116. Nature of the experiment: Cytotoxicity against human HCT116 cells expressing p53 assessed as cell viability at 50 uM after 48 hrs by MTT assay. Type of experiment: functional. To be noted: HCT-116, 48 h, read-out: Activity. In short, it runs like this:
as §1

In experiment [10] the test system is HCT-116. Nature of the experiment: Cell cycle arrest in human HCT116 cells assessed as accumulation at subG1 phase at 50 uM after 24 hrs using propidium iodide staining by cytofluorometry (reference value: 1.8%). Type of experiment: functional.
For experiment [11], the system named is HCT-116. Nature of the experiment: Cell cycle arrest in human HCT116 cells assessed as accumulation at G1 phase at 50 uM after 24 hrs using propidium iodide staining by cytofluorometry (reference value: 62.34%). Type of experiment: functional.
In experiment [12] the test system is HCT-116. Kind of experiment: Cytotoxicity against human HCT116 cells expressing p53 assessed as reduction in cell viability after 24 hrs by MTT assay. Type of experiment: functional, cell-based. In a few lines:
as §1

The test system of experiment [13] is HCT-116. Nature of the experiment: Induction of apoptosis in human HCT116 cells assessed as increase in caspase 3/7 activation at 50 uM from 24 to 48 hrs by Western blotting. In kind it is functional, cell-based. In a few lines: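 HCT116 cells treated with 0 or 50 µM for 24 and 48 h. Lysed on ice in Tris/MgCl2/NP-40/DTT buffer. Separated on 12.5% SDS-PAGE and probed with caspase 3 antibody for full-length protein and cleavage products. Representative of at least 3 blots.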

Experiment [14] deals with HCT-116. Kind of experiment: Induction of apoptosis in human HCT116 cells assessed as increase in gammaH2AX level at 50 uM from 24 to 72 hrs by Western blotting. Type of experiment: functional, cell-based.
Experiment [15] has as its target T1, M-phase inducer phosphatase 1 (Homo sapiens) (UniProt P30304).
T1 sequence (whole entry): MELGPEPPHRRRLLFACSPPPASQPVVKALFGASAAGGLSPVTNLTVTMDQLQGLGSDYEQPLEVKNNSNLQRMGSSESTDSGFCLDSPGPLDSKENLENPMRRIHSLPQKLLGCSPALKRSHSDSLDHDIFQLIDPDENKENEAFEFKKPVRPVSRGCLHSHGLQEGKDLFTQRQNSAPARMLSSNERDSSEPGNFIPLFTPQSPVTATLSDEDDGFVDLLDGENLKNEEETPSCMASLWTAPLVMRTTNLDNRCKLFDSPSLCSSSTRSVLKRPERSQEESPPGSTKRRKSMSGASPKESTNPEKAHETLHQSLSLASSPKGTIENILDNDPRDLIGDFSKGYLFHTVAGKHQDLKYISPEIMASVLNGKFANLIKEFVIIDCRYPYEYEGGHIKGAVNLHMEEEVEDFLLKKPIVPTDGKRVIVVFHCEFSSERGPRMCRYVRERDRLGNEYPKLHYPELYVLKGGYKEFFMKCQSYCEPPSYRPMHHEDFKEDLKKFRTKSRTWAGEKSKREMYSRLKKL
Nature of the experiment: Inhibition of recombinant human GST-tagged cdc25A phosphatase activity using 3-O-methyl fluorescein phosphate at 100 uM. In a few lines:
(§3)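 Test concentration 100 µM. Fluorescence (ex 475 / em 510 nm) read every 20 min for 2 h at 30 °C. Residual activity expressed relative to DMSO set at 100%.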

In experiment [16] the test system is HCT-116. Kind of experiment: Induction of apoptosis in human HCT116 cells assessed as decrease in cdc25C level at 50 uM by Western blotting. Type of experiment: functional, cell-based. To be noted: TDE = time-dependent effect.
Experiment [17] concerns HCT-116. Nature of the experiment: Induction of apoptosis in human HCT116 cells assessed as decrease in bcl-2 level by Western blotting. Type of experiment: functional, cell-based. The conditions noted are these: TDE = time-dependent effect. In a few lines: as §2
The target of experiment [18] is T2, M-phase inducer phosphatase 3 (Homo sapiens) (UniProt P30307).
T2 sequence (whole entry): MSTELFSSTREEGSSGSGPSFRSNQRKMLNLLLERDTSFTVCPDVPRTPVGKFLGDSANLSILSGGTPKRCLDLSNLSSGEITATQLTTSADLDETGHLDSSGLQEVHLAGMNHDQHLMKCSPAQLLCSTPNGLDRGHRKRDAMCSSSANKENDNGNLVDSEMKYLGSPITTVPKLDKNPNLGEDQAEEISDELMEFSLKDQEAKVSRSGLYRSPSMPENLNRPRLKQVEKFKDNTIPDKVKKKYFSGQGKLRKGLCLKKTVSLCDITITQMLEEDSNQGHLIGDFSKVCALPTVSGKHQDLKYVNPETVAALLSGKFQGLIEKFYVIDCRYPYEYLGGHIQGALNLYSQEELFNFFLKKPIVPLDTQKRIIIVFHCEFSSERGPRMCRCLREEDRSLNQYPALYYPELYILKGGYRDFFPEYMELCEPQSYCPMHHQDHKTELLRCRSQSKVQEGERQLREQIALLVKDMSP
Kind of experiment: Inhibition of recombinant human GST-tagged cdc25C phosphatase activity using 3-O-methyl fluorescein phosphate at 100 uM. In short, it runs like this:
as §3

Experiment [19] has as its system HCT-116. Nature of the experiment: Cell cycle arrest in human HCT116 cells assessed as accumulation at S phase at 25 uM after 24 hrs using propidium iodide staining by cytofluorometry (reference value: 4.91%). Type of experiment: functional.
The subject of experiment [20] is HCT-116. Kind of experiment: Cell cycle arrest in human HCT116 cells assessed as accumulation at S phase at 50 uM after 24 hrs using propidium iodide staining by cytofluorometry (reference value: 4.91%). Type of experiment: functional.
In experiment [21] the test system is HCT-116. Nature of the experiment: Cytotoxicity against human HCT116 cells expressing p53 assessed as reduction in cell viability at 25 uM after 24 hrs by MTT assay. Type of experiment: functional. In short, it runs like this: as §1
Experiment [22] concerns HCT-116. Kind of experiment: Cell cycle arrest in human HCT116 cells assessed as accumulation at subG1 phase at 25 uM after 24 hrs using propidium iodide staining by cytofluorometry (reference value: 1.8%). In kind it is functional.
Experiment [23] relates to HCT-116. Nature of the experiment: Induction of apoptosis in human HCT116 cells assessed as increase in release of cytochrome C into cytosol by Western blotting. In kind it is functional, cell-based. In short, it runs like this:
as §2

Experiment [24] has as its system HCT-116. Kind of experiment: Induction of apoptosis in human HCT116 cells assessed as increase in p53 level at 50 uM from 8 to 48 hrs by Western blotting. In kind it is functional, cell-based. In a few lines:
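HCT116 cells exposed to 50 µM for 8, 24 and 48 h, with 0.05% DMSO control. Lysates run on SDS-PAGE and blotted with anti-p53 (DO-1) at 1:1000 for 1 h at room temperature. GAPDH used as loading control.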

Experiment [25] deals with HCT-116. Kind of experiment: Induction of apoptosis in human HCT116 cells assessed as PARP cleavage at 50 uM from 24 to 72 hrs by Western blotting. Type of experiment: functional, cell-based. In short, it runs like this:
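HCT116 cells exposed to 50 µM for 24, 48 and 72 h, with 0.05% DMSO control. RIPA lysates (75 µg) run on 7.5% SDS-PAGE and transferred to PVDF. Anti-PARP blot, with nucleolin as loading control. Cleavage read as the 116 kDa band converting to 89 kDa.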

Experiment [26] has as its system HCT-116. Nature of the experiment: Induction of apoptosis in NAC treated human HCT116 cells assessed as PARP cleavage at 50 uM treated 0.5 hrs before NAC challenge measured after 24 to 72 hrs by Western blotting. In kind it is functional, cell-based. In short, it runs like this: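 HCT116 cells pretreated with 5 mM NAC (water stock) for 0.5 h, then exposed to 50 µM for 24, 48 and 72 h. Cells lysed in RIPA with protease inhibitors. 75 µg protein run on 7.5% SDS-PAGE and blotted to PVDF. PARP probed at 1:1000 overnight at 4 °C. Nucleolin or GAPDH used as loading control.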

Experiment [27] concerns LNCaP. Kind of experiment: Induction of apoptosis in human LNCAP cells assessed as increase in caspase 3/7 activation at 20 ug/ml after 24 hrs by Western blotting. Type of experiment: functional, cell-based. In a few lines:
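LNCaP cells grown in RPMI 1640 with 10% FCS, then treated with 20 µg/ml doxorubicin (water stock) for 24 h or left untreated. Lysates run on 12.5% SDS-PAGE and probed for full-length and cleaved caspase 3.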

Experiment [28] concerns HCT-116. Kind of experiment: Induction of apoptosis in human HCT116 cells assessed as PARP cleavage at 50 uM from 24 to 48 hrs by Western blotting. Type of experiment: functional, cell-based. In a few lines: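 HCT116 cells (McCoy's 5A, 10% FCS, 37 °C, 5% CO2) exposed to 50 µM compound (DMSO stock; 0.05% DMSO control) for 24, 48 and 72 h. Total extract in RIPA buffer with protease inhibitors, 75 µg protein run on 7.5% SDS-PAGE, blotted to PVDF. Anti-PARP 1:1000 overnight at 4 °C. 116 kDa full-length and 89 kDa cleaved bands scored. Nucleolin as loading control.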

The structures appear in SMILES notation. Active and inactive are the calls of the source. The calls are words filed in the database; no cut-off is given here.

On to `C=CCSSSSCC=C`, for which the result in [1] was Active.

On to `COc1ccc2c(CSSSCc3cc(=O)oc4cc(OC)ccc34)cc(=O)oc2c1`, for which the Activity entry was “tde” in [2]; 50% in [4]; 14.33% in experiment [5]; 63.19% in experiment [6]; 66.07% in [7]; “tde” in experiment [8]. Also, the Activity in experiment [10] was 10.43%; in experiment [11] it was 13.59%; in experiment [12], “Dose-dependent effect”; in experiment [16], “tde”; in [17], “tde”; in experiment [19], 4.61%. The Activity is 3.9% in experiment [20], 22% in [21] and 12.28% in [22]. In addition, the result in experiment [3], in experiment [13], in experiment [14], in experiment [23], in [24] and in [25] was Active. For the same compound, the viability at 50 µM in experiment [9] is 20%. For the same compound, the inhibition entry in experiment [15] and in experiment [18] was “Active” each time. In addition, the outcome in experiment [26] was inactive.

Take `COc1cccc2c1C(=O)c1c(O)c3c(c(O)c1C2=O)C[C@@](O)(C(=O)CO)C[C@@H]3O[C@H]1C[C@H](N)[C@H](O)[C@H](C)O1`: in experiment [27], the outcome was Active.

As to `COc1cc(N(C)C)cc(CN(C)CCc2ccc([N+](=O)[O-])cc2)c1O`, the inhibition entry in [15] and in experiment [18] was “Active” each time.

Regarding `C=CCSSCC=C`, the result in experiment [28] and in [1] was Active.

Regarding `COc1ccc2c(CSSCc3cc(=O)oc4cc(OC)ccc34)cc(=O)oc2c1`, the Activity result is “tde” in experiment [2], 50% in [4], “Dose-dependent effect” in experiment [12] and 30% in [21]. The outcome in experiment [3], in [28], in experiment [14], in experiment [24], in experiment [25] and in [1] was Active. For the same compound, in experiment [9], the viability at 50 µM amounted to 20%. The inhibition result in [15] and in experiment [18] was “Active” each time.
